In test [1] the target is T1, P2X1 receptor K136W (Homo sapiens, UniProt P51575, K136W).
T1 sequence (P51575 1-399 K136W): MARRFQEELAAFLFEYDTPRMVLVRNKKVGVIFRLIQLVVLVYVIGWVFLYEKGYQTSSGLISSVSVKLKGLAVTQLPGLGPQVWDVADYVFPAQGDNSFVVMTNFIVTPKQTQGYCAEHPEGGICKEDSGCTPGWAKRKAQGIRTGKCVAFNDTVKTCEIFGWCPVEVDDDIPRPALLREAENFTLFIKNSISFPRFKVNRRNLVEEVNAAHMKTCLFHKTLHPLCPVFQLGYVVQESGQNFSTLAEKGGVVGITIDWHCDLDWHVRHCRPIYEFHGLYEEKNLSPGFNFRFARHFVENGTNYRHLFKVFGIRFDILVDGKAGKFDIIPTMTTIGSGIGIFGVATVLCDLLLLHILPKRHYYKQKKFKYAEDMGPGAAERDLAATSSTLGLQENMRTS
As to the kind of experiment: Saturation radioligand binding with [3H]-α,β-methylene ATP. In short, it runs like this: (§1)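 Whole HEK293 Flp-In T-REx cells stably expressing receptor, tetracycline-induced (150 ng/ml, 2 days), 15,000 cells/well, washed in HEPES binding buffer pH 7.4 with Ca2+/Mg2+. Increasing [3H]-α,β-methylene ATP added, 3 h room temperature with gentle agitation; non-specific binding with 10 μM ATP. Ice-cold 0.9% NaCl washes, scintillation counting (CCPM). Specific binding fitted one-site; values above 300 nM termed not defined.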

Test [2] deals with T2, P2X1 receptor D170A (Homo sapiens, UniProt P51575, D170A).
T2 sequence (P51575 1-399 D170A): T1 sequence (P51575 1-399 K136W) with W136K, D170A
As to the kind of experiment: Calcium ion influx assay. The test is classed as cell-based. Put shortly: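 Tetracycline-induced (150 ng/mL, 2 days) stable HEK293 Flp-In T-REx cells at 15,000 cells/well, loaded with Fluo-8 for 1 h at 37 °C in probenecid-containing HEPES buffer, pH 7.4. Then 30 min buffer incubation, 20 s baseline, agonist addition and 2 min reading (ex 485/em 525 nm). Max-minus-min fluorescence normalised to 10 µM ionomycin, rescaled 0–100. Constrained four-parameter fit; EC50 per experiment; four independent experiments, triplicate.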

Test [3] addresses T3, P2X1 receptor R139A (Homo sapiens, UniProt P51575, R139A).
T3 sequence (P51575 1-399 R139A): T1 sequence (P51575 1-399 K136W) with W136K, R139A
As to the kind of experiment: Calcium ion influx assay. The format is cell-based.

The target in test [4] is T4, WT-P2X1 receptor (Homo sapiens, UniProt P51575).
T4 sequence (P51575 1-399): T1 sequence (P51575 1-399 K136W) with W136K
Put plainly: Calcium ion influx assay. The format is cell-based. The following applies: read-out: potency; WT-P2X1, Fig. 4B.

Test [5] deals with T5, P2X1 receptor E122A (Homo sapiens, UniProt P51575, E122A).
T5 sequence (P51575 1-399 E122A): T1 sequence (P51575 1-399 K136W) with E122A, W136K
Put plainly: Saturation radioligand binding with [3H]-α,β-methylene ATP.

The target in test [6] is T3, P2X1 receptor R139A. Put plainly: Saturation radioligand binding with [3H]-α,β-methylene ATP. In short, it runs like this:
as §1

Where a chain is given by its changes, count along the chain named.

For the molecule `Nc1ncnc2c1ncn2[C@@H]1O[C@H](COP(=O)(O)CP(=O)(O)OP(=O)(O)O)[C@@H](O)[C@H]1O` [α,β-methylene ATP], the “binding affinity compared to WT-P2X1” value is on record as “similar” in test [1] and “beyond the threshold that could be accurately measured” in test [5]. The results for the “fold decrease in potency compared to WT-P2X1” value in test [2] and in test [3] were 58 fold and 3.5 fold, respectively. Besides, in test [3] (maximal α,β-methylene ATP), the “desensitisation rate compared to WT-P2X1” value is “significantly slowed the desensitisation rate”. The EC50 in test [4] stood at 99 nM. Moreover, the “fold decrease in affinity compared to WT-P2X1” value in test [6] worked out at 6 fold.
